Data on one compound can be found in ChEMBL document CHEMBL3745677, “Discovery of 6-(4-{[5-Cyclopropyl-3-(2,6-dichlorophenyl)isoxazol-4-yl]methoxy}piperidin-1-yl)-1-methyl-1H-indole-3-carboxylic Acid: A Novel FXR Agonist for the Treatment of Dyslipidemia” (J Med Chem, 2015).

Data set [1] relates to Mus musculus. Description: Antidyslipidemic activity in western-diet fed mouse expressing LDL-receptor (-/-) assessed as decrease in very-low density lipoprotein level at 1 mg/kg qd for a week administered via gavage by FPLC analysis. The conditions noted are these: po. Format: functional. The method, boiled down:
(§1)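 LDLR null male mice, six per group, were dosed by gavage once daily for one week (vehicle 5% Solutol, 5% EtOH, 1% wt/v CMC; 5 mL/kg). Serum was collected by cardiac puncture on day 7 under CO2 anaesthesia. Pooled serum from each treatment group was fractionated by FPLC to quantify VLDL and LDL.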

For the next data set, the target named is T1, Androgen receptor (Homo sapiens, UniProt P10275).
T1 sequence (P10275 whole entry): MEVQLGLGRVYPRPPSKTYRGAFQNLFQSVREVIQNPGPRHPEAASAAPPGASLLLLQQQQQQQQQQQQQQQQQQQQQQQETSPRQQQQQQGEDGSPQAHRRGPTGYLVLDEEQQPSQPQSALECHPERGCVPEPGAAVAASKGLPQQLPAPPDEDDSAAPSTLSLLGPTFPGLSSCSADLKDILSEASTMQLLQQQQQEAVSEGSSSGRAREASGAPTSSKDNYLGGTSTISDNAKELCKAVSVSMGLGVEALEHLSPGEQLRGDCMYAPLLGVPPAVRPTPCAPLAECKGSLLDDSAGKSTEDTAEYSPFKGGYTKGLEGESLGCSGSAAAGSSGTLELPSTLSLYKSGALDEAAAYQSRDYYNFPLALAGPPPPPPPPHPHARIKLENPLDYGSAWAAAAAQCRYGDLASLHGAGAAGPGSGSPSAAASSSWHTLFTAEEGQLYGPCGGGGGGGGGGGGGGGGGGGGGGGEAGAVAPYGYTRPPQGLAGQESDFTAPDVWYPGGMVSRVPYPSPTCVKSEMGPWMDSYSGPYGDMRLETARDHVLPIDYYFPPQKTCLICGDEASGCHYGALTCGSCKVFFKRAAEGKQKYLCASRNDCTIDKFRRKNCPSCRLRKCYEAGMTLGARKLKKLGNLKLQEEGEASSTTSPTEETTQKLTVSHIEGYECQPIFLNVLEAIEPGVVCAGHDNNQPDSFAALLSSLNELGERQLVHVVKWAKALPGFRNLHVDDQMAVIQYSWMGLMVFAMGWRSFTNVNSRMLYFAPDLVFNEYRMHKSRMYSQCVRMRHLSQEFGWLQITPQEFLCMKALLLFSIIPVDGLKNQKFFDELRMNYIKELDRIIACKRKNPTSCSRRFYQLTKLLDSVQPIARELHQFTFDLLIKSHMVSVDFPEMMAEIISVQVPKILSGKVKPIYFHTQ
In words: Agonist activity at androgen receptor (unknown origin) expressed in HEK293 cells assessed as transcriptional activation. Format: cell-based.

Data set [2] can be described thus: Terminal half life in beagle dog at 1 mg/kg, iv by LC-MS/MS analysis. Format: ADME, organism-based, Canis lupus familiaris. The note with it: in vivo, read-out: beta t1/2 (converted). The method, boiled down: (§2)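 Intravenous dose given in 5% Solutol / 5% EtOH in saline (1 mg/kg rat and dog, 0.91 mpk monkey). Plasma samples collected and analyzed by LC-MS/MS; parameters reported as mean ± SD, N=2-3.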

The subject of data set [3] is Rattus norvegicus. In words: Antidyslipidemic activity in ZDF rat assessed as VLDL level at 10 mg/kg cotreated with 0.3 mg/kg rosiglitazone for 9 days by FPLC analysis (reference value: 35 mg/dL). Format: functional, Zucker.
Data set [4] concerns Rattus norvegicus. In words: Antidyslipidemic activity in ZDF rat assessed as HDL level at 10 mg/kg cotreated with 0.3 mg/kg rosiglitazone for 9 days by FPLC analysis (reference value: 48.3 mg/dL). Format: functional, Zucker.
In data set [5] the test system is Mus musculus. Description: Antidyslipidemic activity in western-diet fed mouse expressing LDL-receptor (-/-) assessed as decrease in total cholesterol level at 10 mg/kg qd for a week administered via gavage […]. Format: functional. The conditions noted are these: po. The method, boiled down:
(§3)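 Male LDLR null mice, six per group, were gavaged once daily for one week with compound (in situ sodium salt) or vehicle (5% Solutol, 5% EtOH, 1% wt/v CMC) at 5 mL/kg. On day 7 they were bled by cardiac puncture under CO2 anaesthesia. Serum cholesterol and triglycerides were measured enzymatically on a clinical chemistry analyser (mean ± SD, n=6). ED50 was obtained by nonlinear regression.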

Data set [6] relates to Rattus norvegicus. In words: Antidyslipidemic activity in ZDF rat assessed as VLDL level at 10 mg/kg for 9 days by FPLC analysis (reference value: 35 mg/dL). Format: functional, Zucker.
The nature of data set [7]: Volume of distribution at steady state in beagle dog at 1 mg/kg, iv by LC-MS/MS analysis. The note with it: in vivo, read-out: Vdss. Format: ADME, organism-based, Canis lupus familiaris. In outline: as §2
Data set [8] in a line: Cmax in Sprague-Dawley rat at 3 mg/kg, po by LC-MS/MS analysis. The note with it: in vivo. Details: dose 3 mg/kg, route oral. Format: ADME, organism-based. The method, boiled down: (§4)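 Sprague Dawley rats, Beagle dogs and Cynomolgus monkeys were dosed IV at 1 mg/kg (rat, dog) or 0.91 mpk (monkey) in 5% Solutol/5% EtOH in saline. Oral/nasogastric dosing was 3 mpk in 1.0% CMC/0.25% PS80/0.05% antifoam in purified water. Samples were processed to plasma and analysed by LC-MS/MS; values are mean ± SD, N=2-3.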

In data set [9] the test system is Mus musculus. Description: Antidyslipidemic activity in western-diet fed mouse expressing LDL-receptor (-/-) assessed as decrease in low density lipoprotein level at 30 mg/kg qd for a week administered via gavage by FPLC analysis. The conditions noted are these: po. Format: functional. In outline:
as §1

The nature of data set [10]: Tmax in beagle dog at 3 mg/kg, po by LC-MS/MS analysis. Format: ADME, organism-based, Canis lupus familiaris. The note with it: in vivo. The method, boiled down:
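Oral/nasogastric dosing at 3 mpk in 1.0% CMC/0.25% PS80/0.05% antifoam in purified water. Plasma samples collected and analyzed by LC-MS/MS; parameters reported as mean ± SD, N=2-3.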

Data set [11] can be described thus: Initial plasma concentration in Sprague-Dawley rat at 1 mg/kg, iv by LC-MS/MS analysis. Format: ADME, organism-based. In outline: as §2
Data set [12] is described as follows: Clearance in Sprague-Dawley rat at 1 mg/kg, iv by LC-MS/MS analysis. The note with it: in vivo. Format: ADME, organism-based. In outline: as §4
Data set [13] relates to Mus musculus. In words: Antidyslipidemic activity in western-diet fed mouse expressing LDL-receptor (-/-) assessed as decrease in triglyceride level administered once daily for a week via gavage […]. Format: functional. The conditions noted are these: po. In outline:
as §3

The subject of data set [14] is Rattus norvegicus. In words: Antidyslipidemic activity in ZDF rat assessed as VLDL level at 30 mg/kg for 9 days by FPLC analysis (reference value: 35 mg/dL). Format: functional, Zucker.
Data set [15] in a line: AUC (0 to 24 hrs) in beagle dog at 1 mg/kg, iv by LC-MS/MS analysis. Format: ADME, organism-based, Canis lupus familiaris. Set-up: time < 24 hr, dose 1 mg/kg, route intravenous. The conditions noted are these: in vivo. In outline: as §4
Data set [16] relates to Rattus norvegicus. In words: Antidyslipidemic activity in ZDF rat assessed as LDL/IgHDL level at 10 mg/kg for 9 days by FPLC analysis (reference value: 17.8 mg/dL). Format: functional, Zucker.
Data set [17] deals with Mus musculus. In words: Antidyslipidemic activity in western-diet fed mouse expressing LDL-receptor (-/-) assessed as decrease in very-low density lipoprotein level at 3 mg/kg qd for a week administered via gavage by FPLC analysis. The conditions noted are these: po. Format: functional. The method, boiled down: as §1
Data set [18] is described as follows: Oral bioavailability in cynomolgus monkey at 3 mg/kg by LC-MS/MS analysis. Format: ADME, organism-based, Macaca fascicularis. The conditions noted are these: in vivo. The method, boiled down:
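Bioavailability calculated from a 3 mpk oral/nasogastric dose (1.0% CMC/0.25% PS80/0.05% antifoam in water) against a 0.91 mpk IV dose (5% Solutol/5% EtOH in saline). Plasma analyzed by LC-MS/MS; mean ± SD, N=2-3.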

Data set [19] deals with Rattus norvegicus. In words: Antidyslipidemic activity in ZDF rat assessed as HDL level at 10 mg/kg for 9 days by FPLC analysis (reference value: 48.3 mg/dL). Format: functional, Zucker.

Each structure is given as a SMILES string.

A word on the inhibition in vivo: it is how much of the control response was suppressed. A word on the EC50: it is the concentration at which the effect is half-maximal. The term Cmax denotes the maximum level reached in the sampled fluid or tissue. A word on the Tmax: it is the time from dosing to the highest level. As a reminder, the clearance is a measure of how efficiently the substance is removed, as volume per time. Broadly, the AUC(0-t) is exposure summed from dosing to a finite time, without extrapolation to infinity. Broadly, the bioavailability is the share of a dose that reaches the circulation, judged against a reference dose that is usually intravenous. Take `Cn1cc(C(=O)O)c2ccc(N3CCC(OCc4c(-c5c(Cl)cccc5Cl)noc4C4CC4)CC3)cc21` [TERN-101]: the inhibition in vivo at 1 mg/kg in the data set with Mus musculus [1] is 59%. Moreover, the EC50 on Androgen receptor was more than 10 µM. In addition, the half-life in data set [2] is 10 h. Moreover, the Activity in the data set on Rattus norvegicus [3] was found to be 8.5 mg/dL; in the data set on Rattus norvegicus [4], 95 mg/dL; with Rattus norvegicus [6] it was 18.2 mg/dL; in the data set with Rattus norvegicus [14], 13.2 mg/dL; in the data set on Rattus norvegicus [16] it was 12.5 mg/dL; in the data set with Rattus norvegicus [19] it was 74.4 mg/dL. In the data set on Mus musculus [5], the inhibition in vivo at 10 mg/kg was found to be 80%. In addition, the Vd in [7] was determined as 2.48 L/kg. In data set [8], the highest level (Cmax) was 130 ng/mL. For the same compound, the inhibition in vivo at 30 mg/kg in the data set with Mus musculus [9] came to 62%. For the same compound, in data set [10], the Tmax worked out at 0.75 h. The C0 in data set [11] was found to be 2530 ng/mL. This compound also showed a clearance in data set [12] of 30 mL/min/kg. The ED50 in the data set on Mus musculus [13] came out at 3.4 mg/kg. In data set [15], this compound showed an AUC(0-t) at 24 h of 1780 ng·h/mL. For the same compound, in the data set on Mus musculus [17], the inhibition in vivo at 3 mg/kg is 78%. This compound also showed a bioavailability in data set [18] of 24%.
